For assay [1], the target named is Phosphatidylinositol 4,5-bisphosphate 3-kinase catalytic subunit alpha isoform (Homo sapiens) (UniProt P42336). As to the kind of experiment: Inhibition of PI3Kalpha in human HCT116 cells assessed as inhibition of Akt phosphorylation at S473 residue relative to DMSO. The note with it: HCT-116. It counts as cell-based. The method in brief:
(§1)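 AKT activation was read as pAKT on immunoblots of lysates from compound-treated HCT116-WT and HCT116-MUT cells, tested at a single concentration. Lysate protein was measured by the […]. Blots were blocked in 5% milk/TBST, probed with primary antibody (1:1000) and HRP secondary (1:1000), and developed by ECL. Band areas were quantified relative to DMSO.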

Assay [2] has as its system Phosphatidylinositol 4,5-bisphosphate 3-kinase catalytic subunit alpha isoform (Homo sapiens), P42336 [H1047R]. As to the kind of experiment: Inhibition of PI3Kalpha H1047R mutant in human HCT116 cells assessed as inhibition of Akt phosphorylation at S473 residue relative to DMSO. It counts as cell-based. The note with it: HCT-116. The method in brief:
as §1

The test system is the same in assay [3]. Put plainly: Inhibition of PI3Kalpha H1047R mutant in human HCT116 cells relative to LY294002. It counts as cell-based. As to conditions: HCT-116. Summed up: (§2)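 PI3K kinase activity was assayed in lysates of compound-treated HCT116-WT and HCT116-MUT cells, using a single compound concentration. Cells were washed with PBS, lysed, and the supernatants were collected by centrifugation for 15 min. Resulting band areas were quantified densitometrically relative to LY294002.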

In assay [4] the test system is HCT-116. As to the kind of experiment: Growth inhibition of human HCT116 cells by MTT assay. Type of assay: functional, cell-based. The method in brief: (§3)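 Growth of parental (WT) and H1047R-mutant HCT116 cells was measured by MTT assay, with absorbance read at 570 nm.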
Assay [5] deals with Phosphatidylinositol 4,5-bisphosphate 3-kinase catalytic subunit alpha isoform (Homo sapiens) (UniProt P42336). As to the kind of experiment: Inhibition of PI3Kalpha in human HCT116 cells relative to LY294002. As to conditions: HCT-116. Type of assay: cell-based. Summed up:
as §2

Assay [6] relates to Phosphatidylinositol 4,5-bisphosphate 3-kinase catalytic subunit alpha isoform (Homo sapiens), P42336 [H1047R]. Put plainly: Inhibition of PI3Kalpha H1047R mutant in human HCT116 cells assessed as increase in PARP cleavage relative to LY294002. Type of assay: cell-based. As to conditions: HCT-116. Summed up:
(§4)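 Apoptosis was assessed in HCT116-WT and HCT116-MUT cells, each treated with compound at a single concentration, by immunoblot for the 88 kDa cleaved PARP product. Blots were blocked in 5% milk/TBST, probed with primary antibody (1:1000) and peroxidase secondary (1:1000), and developed by ECL. Band areas were quantified by densitometry relative to LY294002.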

The target in assay [7] is Phosphatidylinositol 4,5-bisphosphate 3-kinase catalytic subunit alpha isoform (Homo sapiens) (UniProt P42336). As to the kind of experiment: Inhibition of PI3Kalpha in human HCT116 cells assessed as increase in PARP cleavage relative to LY294002. Type of assay: cell-based. As to conditions: HCT-116. The method in brief:
as §4

The test system of assay [8] is HCT-116. As to the kind of experiment: Growth inhibition of human HCT116 cells expressing PI3Kalpha H1047R mutant by MTT assay. Type of assay: functional, cell-based. The method in brief: as §3
(Formazan colour is commonly taken as a measure of viable cells.)

Assay [9] relates to HCT-116. As to the kind of experiment: Selectivity index, ratio of IC50 for human HCT116 cell to IC50 for PI3Kalpha H1047R mutant expressing human HCT116 cell. Type of assay: functional.

Molecules are shown by their SMILES.

A word on the IC50: it is the concentration that gives 50% inhibition.

Chain of Phosphatidylinositol 4,5-bisphosphate 3-kinase catalytic subunit alpha isoform (Homo sapiens), P42336 [H1047R] (P42336 whole entry H1047R, canonical isoform): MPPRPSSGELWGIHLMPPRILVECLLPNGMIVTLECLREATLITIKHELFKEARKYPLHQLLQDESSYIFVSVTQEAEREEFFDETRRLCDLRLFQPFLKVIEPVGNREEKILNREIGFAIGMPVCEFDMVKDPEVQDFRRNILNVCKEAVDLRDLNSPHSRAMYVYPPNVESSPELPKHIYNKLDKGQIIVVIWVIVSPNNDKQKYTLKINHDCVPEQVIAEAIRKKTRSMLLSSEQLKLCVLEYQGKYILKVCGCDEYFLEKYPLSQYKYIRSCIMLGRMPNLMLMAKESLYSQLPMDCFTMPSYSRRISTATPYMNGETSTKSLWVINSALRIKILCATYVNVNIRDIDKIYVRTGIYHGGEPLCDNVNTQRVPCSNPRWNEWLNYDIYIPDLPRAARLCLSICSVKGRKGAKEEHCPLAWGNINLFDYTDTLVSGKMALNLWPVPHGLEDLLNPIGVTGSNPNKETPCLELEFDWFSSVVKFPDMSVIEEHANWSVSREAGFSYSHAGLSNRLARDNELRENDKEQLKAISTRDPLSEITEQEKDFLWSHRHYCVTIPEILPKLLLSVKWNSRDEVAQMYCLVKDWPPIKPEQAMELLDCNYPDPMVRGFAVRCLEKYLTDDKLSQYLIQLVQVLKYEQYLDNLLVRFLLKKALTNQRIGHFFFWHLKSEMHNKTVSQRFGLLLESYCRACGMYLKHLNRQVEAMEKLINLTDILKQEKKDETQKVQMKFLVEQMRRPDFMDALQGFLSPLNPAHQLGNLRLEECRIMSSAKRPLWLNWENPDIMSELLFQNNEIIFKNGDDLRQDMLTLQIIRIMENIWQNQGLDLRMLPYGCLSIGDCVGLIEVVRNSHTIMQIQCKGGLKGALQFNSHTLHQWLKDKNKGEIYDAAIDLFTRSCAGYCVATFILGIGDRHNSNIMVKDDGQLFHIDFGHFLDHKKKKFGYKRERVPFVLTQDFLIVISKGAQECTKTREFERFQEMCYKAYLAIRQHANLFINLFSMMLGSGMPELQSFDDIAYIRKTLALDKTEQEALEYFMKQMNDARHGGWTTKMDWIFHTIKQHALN
Chain of Phosphatidylinositol 4,5-bisphosphate 3-kinase catalytic subunit alpha isoform (Homo sapiens) (P42336 whole entry, canonical isoform): as the sequence (P42336 whole entry H1047R, canonical isoform) above, with R1047H counted along it

As to `O=c1cc(N2CCOCC2)oc2c(-c3ccccc3)cccc12`, the fold change (FC) in [1] amounted to 0.01; in [2], 0.41.

In the case of `O=C(NCc1ccccc1)c1cnc2ccccc2c1`, the fold change (FC) in [3] was determined as 0.87; in assay [5], 0.7; in assay [1], 1.59; in assay [6] it was 0.06; in [7] it was 0.81; in assay [2], 0.3. In addition, the IC50 amounted to 65 µM with HCT-116 [4] and 120 µM with HCT-116 [8].

As for `COc1ccc(NC(=O)c2c(O)c3cc(OC)ccc3[nH]c2=O)cc1`, the fold change (FC) came out at 0.64 in assay [3]; 0.82 in assay [5]; 1.66 in [1]; 3.9 in assay [6]; 0.01 in assay [7]; 0.44 in assay [2]. In addition, the IC50 with HCT-116 [4] was 64 µM; in the assay with HCT-116 [8], 6.3 µM. Besides, the “Ratio IC50” value in the assay with HCT-116 [9] turned out to be 10.

On to `O=C(Nc1cccc(F)c1)c1c(O)c2ccc(F)cc2[nH]c1=O`, for which the fold change (FC) in assay [3] worked out at 0.9; in assay [5], 0.75; in assay [1], 1.01; in assay [6], 1.35; in [7] it was 0.4; in assay [2], 0.51. Besides, the results for the IC50 in the assay with HCT-116 [4] and in the assay on HCT-116 [8] were 6.5 µM and 0.28 µM, respectively. The “Ratio IC50” value in the assay with HCT-116 [9] was found to be 23.

`O=C(NCc1ccccc1)c1cc2ccccc2[nH]c1=O`: the fold change (FC) in assay [3] is 0.8; in assay [5] it was 0.14; in assay [1], 0.09; in assay [6], 0.05; in assay [7], 0.92; in assay [2], 0.13. Besides, the figures for the IC50 with HCT-116 [4] and with HCT-116 [8] were 420 µM and 330 µM, respectively.

With `O=C(Nc1ccccc1F)c1c(O)c2cccc(F)c2[nH]c1=O`, the fold change (FC) came to 0.75 in [3]; 0.69 in assay [5]; 1.6 in assay [1]; 5.05 in [6]; 0.88 in assay [7]; 1.23 in assay [2]. In addition, the IC50 with HCT-116 [4] is 22 µM; in the assay with HCT-116 [8], 3.6 µM. The “Ratio IC50” value in the assay on HCT-116 [9] stood at 6.

For `O=C(NCc1ccccc1)c1cnc2ccccc2c1O`, the fold change (FC) in [3] worked out at 0.88; in [5], 0.56; in [1], 1; in assay [6] it was 0.2; in [7], 0.71; in assay [2], 0.2. For the same compound, the values for the IC50 with HCT-116 [4] and in the assay on HCT-116 [8] were 24 µM and 19 µM, respectively.

As to `O=C(Nc1ccccc1)c1c(O)nc2ccccc2c1O`, the fold change (FC) is 0.71 in assay [3]; 0.89 in [5]; 0.11 in assay [1]; 4.99 in [6]; 0.01 in assay [7]; 0.4 in assay [2]. For the same compound, the results for the IC50 in the assay on HCT-116 [4] and in the assay on HCT-116 [8] were 9.4 µM and 2.5 µM, respectively. In addition, the “Ratio IC50” value in the assay with HCT-116 [9] is 3.8.

Consider `Cn1c(=O)c(C(=O)Nc2ccccc2)c(O)c2ccccc21`, for which the IC50 with HCT-116 [4] stood at 110 µM; in the assay on HCT-116 [8], 100 µM.

For the compound `Cc1ccc(NC(=O)c2c(O)c3cc(C)ccc3[nH]c2=O)cc1`, the fold change (FC) in assay [3] was determined as 0.79; in assay [5], 0.75; in assay [1], 1.66; in assay [6], 1.14; in assay [7], 1; in [2] it was 0.41. Moreover, the IC50 with HCT-116 [4] stood at 27 µM; with HCT-116 [8], 5.6 µM. For the same compound, the “Ratio IC50” value with HCT-116 [9] was found to be 4.8.

`O=C(Nc1ccc(F)cc1)c1c(O)c2cc(F)ccc2[nH]c1=O`: the fold change (FC) in [3] amounted to 0.59; in [5] it was 0.65; in [1] it was 0.95; in assay [6], 1.37; in assay [7], 1.01; in [2], 0.86. In addition, the values for the IC50 in the assay with HCT-116 [4] and with HCT-116 [8] were 15 µM and 6.9 µM, respectively. For the same compound, in the assay with HCT-116 [9], the “Ratio IC50” value amounted to 2.2.

These data come from ChEMBL document CHEMBL2203278, “N-Phenyl-4-hydroxy-2-quinolone-3-carboxamides as selective inhibitors of mutant H1047R phosphoinositide-3-kinase (PI3Kα)” (Bioorg Med Chem, 2012).
